# The source made the active and inactive calls. The rule behind the calls is not given here.
# Assays:
# [1] = biological target: T1, Nuclear receptor ROR-gamma (Homo sapiens, UniProt P51449); assay: Displacement of [3H]-T0903017 from GST-tagged ROR-gamma (unknown origin) after 20 hrs
# T1 sequence (P51449 whole entry): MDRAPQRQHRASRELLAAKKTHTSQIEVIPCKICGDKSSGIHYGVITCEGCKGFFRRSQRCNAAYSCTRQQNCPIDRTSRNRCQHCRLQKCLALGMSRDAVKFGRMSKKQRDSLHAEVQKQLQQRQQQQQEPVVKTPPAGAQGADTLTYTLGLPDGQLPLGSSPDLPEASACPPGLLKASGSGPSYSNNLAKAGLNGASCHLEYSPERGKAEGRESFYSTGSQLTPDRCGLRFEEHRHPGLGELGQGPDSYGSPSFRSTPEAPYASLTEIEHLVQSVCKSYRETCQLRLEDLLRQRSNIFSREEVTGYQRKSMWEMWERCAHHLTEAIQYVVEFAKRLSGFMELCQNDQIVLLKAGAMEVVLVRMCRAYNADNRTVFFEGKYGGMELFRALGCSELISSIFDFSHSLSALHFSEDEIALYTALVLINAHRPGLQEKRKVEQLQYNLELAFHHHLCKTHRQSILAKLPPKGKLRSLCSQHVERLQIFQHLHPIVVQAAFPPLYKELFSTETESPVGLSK
# Cytochrome P450 3A4 = Cytochrome P450 3A4 (Homo sapiens, UniProt P08684); assay: Inhibition of CYP3A4 (unknown origin) at 10 uM; assay type: ADME
# [2] = Solubility of the compound in phosphate buffered saline at 100 uM at pH 7.4 after 20 hrs; assay type: physicochemical; details: buffer, pH 7.4, 20 h
# Procedure, shortened: (§1)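 100 µM compound solutions shaken at room temperature for 20 hr in PBS pH 7.4 or sodium citrate buffer pH 5.0; dissolved concentration reported in µM.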
# Cytochrome P450 1A2 = biological target: T2, Cytochrome P450 1A2 (Homo sapiens, UniProt P05177); assay: Inhibition of CYP1A2 (unknown origin) at 10 uM; assay type: ADME
# T2 sequence (P05177 whole entry): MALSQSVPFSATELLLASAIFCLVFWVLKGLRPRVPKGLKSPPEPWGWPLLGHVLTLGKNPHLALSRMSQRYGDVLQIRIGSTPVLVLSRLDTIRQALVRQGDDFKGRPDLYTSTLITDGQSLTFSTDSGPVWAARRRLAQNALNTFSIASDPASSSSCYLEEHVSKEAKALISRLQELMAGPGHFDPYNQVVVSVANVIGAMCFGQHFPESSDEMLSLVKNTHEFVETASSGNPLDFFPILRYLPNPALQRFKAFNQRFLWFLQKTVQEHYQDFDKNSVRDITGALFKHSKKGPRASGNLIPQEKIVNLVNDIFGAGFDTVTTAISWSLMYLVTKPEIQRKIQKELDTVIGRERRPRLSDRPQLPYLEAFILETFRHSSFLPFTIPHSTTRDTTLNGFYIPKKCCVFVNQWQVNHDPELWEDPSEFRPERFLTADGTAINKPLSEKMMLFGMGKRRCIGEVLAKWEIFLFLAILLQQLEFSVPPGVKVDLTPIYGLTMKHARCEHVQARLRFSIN
# Cytochrome P450 2C9 = Cytochrome P450 2C9 (Homo sapiens, UniProt P11712); assay: Inhibition of CYP2C9 (unknown origin) at 10 uM; assay type: ADME
# [3] = Solubility of the compound in sodium citrate buffer at 100 uM at pH 5 after 20 hrs; assay type: physicochemical; details: pH 5, 20 h; procedure, shortened: as §1
# Cytochrome P450 2D6 = Cytochrome P450 2D6 (Homo sapiens, UniProt P10635); assay: Inhibition of CYP2D6 (unknown origin) at 10 uM; assay type: ADME
# Brain = assay: Brain penetration in C57Bl6 mouse brain at 10 mg/kg, ip after 6 hrs; assay type: ADME, organism-based; set-up: dose 10 mg/kg, route intraperitoneal; details: in vivo
# [4] = biological target: T3, Bile acid receptor (Homo sapiens) (UniProt Q96RI1); assay: Modulation of FXR (unknown origin)
# T3 sequence (whole entry): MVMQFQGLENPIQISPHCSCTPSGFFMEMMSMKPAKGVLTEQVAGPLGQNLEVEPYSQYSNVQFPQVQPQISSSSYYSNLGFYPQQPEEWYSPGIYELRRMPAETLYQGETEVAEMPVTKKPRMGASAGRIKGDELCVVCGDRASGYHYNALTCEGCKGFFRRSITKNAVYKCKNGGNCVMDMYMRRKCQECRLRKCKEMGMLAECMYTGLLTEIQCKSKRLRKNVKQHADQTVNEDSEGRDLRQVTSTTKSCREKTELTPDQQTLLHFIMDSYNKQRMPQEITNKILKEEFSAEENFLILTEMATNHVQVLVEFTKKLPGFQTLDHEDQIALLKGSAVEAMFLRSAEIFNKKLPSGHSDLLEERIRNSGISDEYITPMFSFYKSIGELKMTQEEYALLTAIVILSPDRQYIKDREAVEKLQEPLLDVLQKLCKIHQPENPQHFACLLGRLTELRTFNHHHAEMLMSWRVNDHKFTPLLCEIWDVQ
# [5] = biological target: T4, Oxysterols receptor LXR-alpha (Homo sapiens) (UniProt Q13133); assay: Modulation of LXR-alpha (unknown origin)
# T4 sequence (whole entry): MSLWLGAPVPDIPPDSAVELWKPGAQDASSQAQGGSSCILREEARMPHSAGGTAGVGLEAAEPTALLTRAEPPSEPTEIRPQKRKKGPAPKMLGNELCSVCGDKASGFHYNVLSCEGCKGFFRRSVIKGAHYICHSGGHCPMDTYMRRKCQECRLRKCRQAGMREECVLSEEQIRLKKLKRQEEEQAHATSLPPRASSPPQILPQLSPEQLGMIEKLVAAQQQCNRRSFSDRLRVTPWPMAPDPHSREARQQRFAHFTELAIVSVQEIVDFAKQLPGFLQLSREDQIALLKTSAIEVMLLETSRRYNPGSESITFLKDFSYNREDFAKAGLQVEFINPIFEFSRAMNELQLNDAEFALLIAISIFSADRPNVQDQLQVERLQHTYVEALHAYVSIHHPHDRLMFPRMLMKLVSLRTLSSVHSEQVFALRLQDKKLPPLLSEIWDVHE
# [6] = Drug level in C57Bl6 mouse brain at 10 mg/kg, ip after 6 hrs; assay type: ADME, organism-based; set-up: dose 10 mg/kg, route intraperitoneal; details: read-out: Drug uptake
# [7] = Plasma concentration in C57Bl6 mouse at 10 mg/kg, ip after 6 hrs; assay type: ADME, organism-based; set-up: dose 10 mg/kg, route intraperitoneal
# Cytochrome P450 2C9, sequence (P11712 whole entry): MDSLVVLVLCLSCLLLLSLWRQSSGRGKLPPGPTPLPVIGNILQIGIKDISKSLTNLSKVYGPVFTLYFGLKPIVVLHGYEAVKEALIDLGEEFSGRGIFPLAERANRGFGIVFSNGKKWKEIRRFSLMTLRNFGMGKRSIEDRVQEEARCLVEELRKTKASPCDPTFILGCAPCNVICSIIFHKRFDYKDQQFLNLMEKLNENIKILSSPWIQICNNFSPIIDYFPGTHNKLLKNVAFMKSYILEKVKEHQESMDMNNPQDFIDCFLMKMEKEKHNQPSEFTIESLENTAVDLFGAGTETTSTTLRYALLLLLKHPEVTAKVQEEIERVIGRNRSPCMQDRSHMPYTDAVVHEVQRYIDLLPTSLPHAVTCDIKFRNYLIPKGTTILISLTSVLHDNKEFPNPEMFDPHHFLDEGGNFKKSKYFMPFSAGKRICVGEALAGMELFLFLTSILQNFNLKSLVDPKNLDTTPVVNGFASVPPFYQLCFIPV
# Cytochrome P450 3A4, sequence (P08684 whole entry): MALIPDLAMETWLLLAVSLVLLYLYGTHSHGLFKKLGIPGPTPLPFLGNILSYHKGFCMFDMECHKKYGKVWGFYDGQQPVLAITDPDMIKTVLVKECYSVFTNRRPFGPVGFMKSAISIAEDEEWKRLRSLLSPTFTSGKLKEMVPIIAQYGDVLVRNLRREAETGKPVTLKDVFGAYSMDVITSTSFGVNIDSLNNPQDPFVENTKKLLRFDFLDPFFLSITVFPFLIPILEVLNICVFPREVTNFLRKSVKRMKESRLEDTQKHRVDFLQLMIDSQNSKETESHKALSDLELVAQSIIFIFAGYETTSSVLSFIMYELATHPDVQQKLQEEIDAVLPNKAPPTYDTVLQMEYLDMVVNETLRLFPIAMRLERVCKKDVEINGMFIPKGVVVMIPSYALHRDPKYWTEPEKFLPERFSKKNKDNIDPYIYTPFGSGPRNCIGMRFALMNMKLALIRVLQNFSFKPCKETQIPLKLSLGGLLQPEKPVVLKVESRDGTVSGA
# Cytochrome P450 2D6, sequence (P10635 whole entry): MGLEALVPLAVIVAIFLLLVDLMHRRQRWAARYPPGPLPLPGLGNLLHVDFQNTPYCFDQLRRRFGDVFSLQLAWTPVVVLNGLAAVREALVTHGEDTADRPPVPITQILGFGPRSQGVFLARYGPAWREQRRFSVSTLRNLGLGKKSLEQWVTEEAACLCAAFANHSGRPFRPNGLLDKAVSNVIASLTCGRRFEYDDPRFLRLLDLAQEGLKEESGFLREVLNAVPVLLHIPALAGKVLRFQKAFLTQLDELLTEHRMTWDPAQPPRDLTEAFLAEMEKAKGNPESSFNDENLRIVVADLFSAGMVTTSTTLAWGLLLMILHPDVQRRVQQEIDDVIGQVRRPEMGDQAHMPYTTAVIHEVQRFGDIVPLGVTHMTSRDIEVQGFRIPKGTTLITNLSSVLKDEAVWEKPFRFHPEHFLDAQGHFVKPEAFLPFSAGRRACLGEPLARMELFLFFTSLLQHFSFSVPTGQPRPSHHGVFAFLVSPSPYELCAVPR
Structure (SMILES),IC50 [1],inhibition (INH) (Cytochrome P450 3A4),solubility [2],inhibition (INH) (Cytochrome P450 1A2),inhibition (INH) (Cytochrome P450 2C9),solubility [3],inhibition (INH) (Cytochrome P450 2D6),other results
COc1ccc(C(CC(=O)NC2CCCC2)c2c(O)cc(OC)cc2OC)cc1 (stereo not drawn),Not Active,–,–,–,–,–,–,–
COc1ccc(C(CC(=O)NCc2ccccc2)c2c(O)cc(OC)cc2OC)cc1 (stereo not drawn),Not Active,–,–,–,–,–,–,–
COc1cc(O)c(C(CC(=O)N2CC(C)CC(C)C2)c2ccccc2OC)c(OC)c1 (stereo not drawn),–,70%,12.7 µM,-22%,53%,6 µM,-11%,–
COc1ccc(C(CC(=O)N2CCCCC2)c2c(O)cc(OC)cc2OC)cc1 (stereo not drawn),Not Active,–,–,–,–,–,–,–
COc1ccc(C(CC(=O)N2CCOCC2)c2c(O)cc(OC)cc2OC)cc1 (stereo not drawn),Not Active,–,–,–,–,–,–,–
COc1ccc(C(CC(=O)N2CCCC2)c2c(O)cc(OC)cc2OC)cc1 (stereo not drawn),Not Active,–,–,–,–,–,–,–
COc1ccc(C(CC(=O)N2CC(C)CC(C)C2)c2c(O)cc(OC)cc2OC)cc1 (stereo not drawn),–,75%,18 µM,4%,65%,19.5 µM,-7%,–
COc1cc(O)c(C(CC(=O)N2CC(C)CC(C)C2)c2ccc3c(c2)OCO3)c(OC)c1 (stereo not drawn),–,97%,15.6 µM,3%,92%,15.2 µM,15%,Drug uptake (Brain): 260%; Activity [4]: inactive; Activity [5]: inactive; concentration at 6 h [6]: 780 nM; concentration at 6 h [7]: 300 nM
